Peptide text beside a SMILES is read from it.
Key:
[1] = Partition coefficient (logD1.0); assay type: physicochemical; conditions: octanol/water, pH 1
Summary of the method: (§1)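 log D measured in n-octanol/aqueous phosphate buffer (0.02 mol L-1) by centrifugal partition chromatography in a multilayer coil separator–extractor at room temperature. UV detection was at the pH-dependent λmax. log D was computed from solute and solvent-front retention times, flow rate and column capacity. t0 came from K2Cr2O7 (pH > 4.5), CoCl2 (acidic pH) or biphenyl.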

[2] = compound was evaluated for reverse occurs for the rate constant(log K-1) at pH 1.0; assay type: ADME; conditions: buffer
Summary of the method: (§2)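 Transfer rate constants were measured in a triphasic water/octanol/water system (Kochi's flask). Compound in 40 mL of 0.06 mol L-1 phosphate buffer sat in compartment A, and 40 mL of the same buffer at the same pH sat in compartment B. 80 mL octanol was layered over both compartments.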

[3] = compound was evaluated for rate constant of transfer (log K1) at pH 1.0; assay type: ADME; summary of the method: as §2
[4] = compound was evaluated for rate constant of transfer (log K1) at pH 7.4; assay type: ADME; summary of the method: as §2
[5] = (§3) Partition coefficient (logD3.0); assay type: physicochemical; conditions: octanol/water, pH 3
[6] = compound was evaluated for rate constant of transfer (log K1) at pH 3.0; assay type: ADME; summary of the method: as §2
[7] = compound was evaluated for reverse occurs for the rate constant(log K-1) at pH 3.0; assay type: ADME; conditions: buffer; summary of the method: as §2
[8] = compound was evaluated for reverse occurs for the rate constant(log K-1) at pH 7.4; assay type: ADME; conditions: buffer; summary of the method: as §2
[9] = compound were evaluated for rate constant of transfer (log K1) at pH 7.4; assay type: ADME; summary of the method: as §2
[10] = Partition coefficient (logD6.8); conditions: octanol/water, pH 6.8
[11] = Partition coefficient (logD1.5); conditions: octanol/water, pH 1.5
[12] = as §3; conditions: octanol/water, pH 3
[13] = Partition coefficient (logD9.4); conditions: octanol/water, pH 9.4
[14] = Pharmacokinetic parameter :volume apparent of distribution was reported; assay type: ADME, organism-based; conditions: in vivo
[15] = Pharmacokinetic parameter :drug bound to plasma was reported; assay type: ADME, cell-free
[16] = Pharmacokinetic parameter :half life in humans was reported; assay type: ADME, organism-based; conditions: human, in vivo; read-out: T1/2 beta (converted)
[17] = compound was evaluated for saturable association constant (nKa) of isolated serum protein LDL
[18] = compound was evaluated for saturable association constant (nKa) of isolated serum protein VLDL
[19] = Partition coefficient between dodecane and water (logDdod7.4); assay type: physicochemical; conditions: pH 7.4
[20] = Lipophilicity parameter log Pdod N; assay type: physicochemical; conditions: dodecane/water
[21] = (§4) Partition coefficient (logD7.4); assay type: physicochemical; conditions: octanol/water, pH 7.4
[22] = Lipophilicity parameter log Poct N; conditions: octanol/water
[23] = compound was evaluated for rate constant of transfer (log K1) at pH 4.6; assay type: ADME; summary of the method: as §2
[24] = compound was evaluated for rate constant of transfer (log K1) at pH 8.8; assay type: ADME; summary of the method: as §2
[25] = compound was evaluated for reverse occurs for the rate constant(log K-1) at pH 4.6; assay type: ADME; conditions: buffer; summary of the method: as §2
[26] = compound was evaluated for reverse occurs for the rate constant(log K-1) at pH 8.8; assay type: ADME; conditions: buffer; summary of the method: as §2
[27] = Partition coefficient (logD4.6); assay type: physicochemical; conditions: octanol/water, pH 4.6; summary of the method: as §1
[28] = as §4; assay type: physicochemical; conditions: octanol/water, pH 7.4; summary of the method: as §1; remark: listed apart in the source

| SMILES | Log K1 [4] | logD ([5]; read-out: logD) | Log K-1 [8] | Vd [14] [L/kg] | B [15] [%] | further results |
| --- | --- | --- | --- | --- | --- | --- |
| CN(C(=O)C1=C(O)c2ccccc2S(=O)(=O)N1C)c1ccccn1 | -1.22 | 0.14 | -1.73 | – | – | logD [1]: -0.12; Log K-1 [2]: -1.69; Log K1 [3]: -1.51; logD [5]: 0.14; Log K1 [6]: -1.19; Log K-1 [7]: -1.63 |
| COC1=C(C(=O)Nc2ccccn2)N(C)S(=O)(=O)c2ccccc21 | – | 0.07 | – | – | – | Log K-1 [2]: -1.69; Log K1 [3]: -1.32 |
| CC(C)C[C@H](N)C(=O)N[C@@H](Cc1ccccc1)C(=O)O (H-Leu-Phe-OH) | -2.55 | – | -1.77 | – | – | – |
| N[C@@H](Cc1ccccc1)C(=O)N[C@@H](Cc1ccccc1)C(=O)O (H-Phe-Phe-OH) | – | -1.02 | -1.57 | – | – | Log K1 [9]: -2.29 |
| N[C@@H](Cc1c[nH]c2ccccc12)C(=O)N[C@@H](Cc1ccccc1)C(=O)O (H-Trp-Phe-OH) | -1.94 | -0.52 | -1.74 | – | – | – |
| N[C@@H](Cc1c[nH]c2ccccc12)C(=O)N[C@@H](Cc1ccc(O)cc1)C(=O)O (H-Trp-Tyr-OH) | -2.73 | -1.38 | -1.72 | – | – | – |
| Cc1ccc(/C(=C\CN2CCCC2)c2cccc(/C=C/C(=O)O)n2)cc1 [ACRIVASTINE] | – | 0.86 | – | – | – | logD [10]: -0.03; logD [11]: -0.93; logD [12]: -0.48; logD [13]: 0.24 |
| COc1ccc(CCN2CCC(Nc3nc4ccccc4n3Cc3ccc(F)cc3)CC2)cc1 [ASTEMIZOLE] | – | – | – | 48 | 96 | half-life [16]: 1560 min |
| CN1CCCC(n2nc(Cc3ccc(Cl)cc3)c3ccccc3c2=O)CC1 (stereo unspecified) [AZELASTINE] | – | – | – | 14.5 | – | half-life [16]: 1500 min |
| CN(C)CCC(c1ccc(Br)cc1)c1ccccn1 (stereo unspecified) [BROMPHENIRAMINE] | – | – | – | 10 | 72 | half-life [16]: 1490 min |
| CC(C)(C(=O)O)c1ccc(C(=O)CCCN2CCC(OC(c3ccccc3)c3ccccc3)CC2)cc1 [CAREBASTINE] | – | – | – | 2.4 | 98 | half-life [16]: 960 min |
| O=C(O)COCCN1CCN(C(c2ccccc2)c2ccc(Cl)cc2)CC1 (stereo unspecified) [CETIRIZINE] | – | – | – | – | – | nKa [17]: 2.21 M/M; nKa [18]: 289 M/M |
| CN(C)CCC(c1ccc(Cl)cc1)c1ccccn1 (stereo unspecified) [CHLORPHENIRAMINE] | – | – | – | 5.9 | 72 | – |
| CN(C)CCOC(c1ccccc1)c1ccccc1 [DIPHENHYDRAMINE] | – | – | – | – | 98 | – |
| CC(C)(C(=O)O)c1ccc(C(O)CCCN2CCC(C(O)(c3ccccc3)c3ccccc3)CC2)cc1 (stereo unspecified) [FEXOFENADINE] | – | – | – | – | 65 | – |
| OCCOCCN1CCN(C(c2ccccc2)c2ccc(Cl)cc2)CC1 (stereo unspecified) [HYDROXYZINE] | – | – | – | 30.5 | – | logD [19]: 0.9; Log Pdod N [20]: 1.25; logD [21]: 3.1; half-life [16]: 1200 min; logP [22]: 3.5 |
| CC(CCc1ccccc1)NCC(O)c1ccc(O)c(C(N)=O)c1 (stereo unspecified) [LABETALOL] | – | 1.03 | – | – | – | Log K1 [23]: -2.07; Log K1 [24]: -0.89; Log K-1 [25]: -1.58; Log K-1 [26]: -2.22; logD [27]: -0.8 |
| CCOC(=O)N1CCC(=C2c3ccc(Cl)cc3CCc3cccnc32)CC1 [LORATADINE] | – | – | – | – | 97 | – |
| CNCc1ccccc1 [N-BENZYLMETHYLAMINE] | -0.78 | 0.86 | -1.94 | – | – | – |
| Oc1ccccc1 [PHENOL] | -0.68 | 1.54 | -2.5 | – | – | – |
| CN1C(C(=O)Nc2ccccn2)=C(O)c2ccccc2S1(=O)=O [PIROXICAM] | -1.53 | 1.43 | -1.75 | – | – | logD [28]: -0.08; logD [1]: 0.63; Log K-1 [2]: -1.93; Log K1 [3]: -1; Log K1 [6]: -0.69; Log K-1 [7]: -2.42 |
| c1ccncc1 [PYRIDINE] | -0.83 | – | -1.7 | – | – | – |
| CC(C)(C)c1ccc(C(O)CCCN2CCC(C(O)(c3ccccc3)c3ccccc3)CC2)cc1 (stereo unspecified) [TERFENADINE] | – | – | – | 2.9 | 98 | half-life [16]: 1380 min |
| Cc1ccc(/C(=C\CN2CCCC2)c2ccccn2)cc1 [TRIPROLIDINE] | – | – | – | 8.7 | 90 | half-life [16]: 1800 min |
